Measured values reported in ChEMBL document CHEMBL3351575, “Halogenated diarylacetylenes repress c-myc expression in cancer cells” (Bioorg Med Chem Lett, 2014).
The source made the active and inactive calls. The calls are words filed in the database; no cut-off is given here.

Experiments:
Format in all cases: functional, cell-based
[1] = Antiproliferative activity against human LS 174T cells after 4 days by Vi-Cell cell viability analyzer; conditions: LS174T, 96 h
[2] = system: LS174T; test: Induction of p21([…]/Cip1) expression in human LS 174T cells at 1 uM after 36 hrs by Western blotting analysis
How it was run: (§1)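 LS174T colon cancer cells exposed to each diarylacetylene at 1 μM for 36 h, alongside a DMSO vehicle control and a reference compound; cell lysates then probed by western blot, with β-tubulin as the loading control.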

[3] = system: LS174T; test: Inhibition of c-myc expression in human LS 174T cells at 1 uM after 36 hrs by Western blotting analysis; how it was run: as §1

Structure (SMILES) | IC50 [1] [nM] | Activity [2] | inhibition [3]
Nc1ccc(C#Cc2c(F)cccc2F)cc1 | 55 |  | 
CN(C)c1ccc(C#Cc2cccc(F)c2)cc1 | > 3000 | Active | Active
CN(C)c1ccc(/C=C/c2c(F)cccc2F)cc1 | 59 | Active | Active
CN(C)c1ccc(C#Cc2ccccc2Cl)cc1 | 31 | Active | Active
CN(C)c1ccc(C#Cc2ccc(F)cc2)cc1 | > 3000 | Active | Active
CN(C)c1ccc(C#Cc2ccccc2)cc1 | > 3000 | Active | Active
CN(C)c1ccc(C#Cc2c(F)cccc2F)cc1 | 23 | Active | Active
CN(C)c1ccc(C#Cc2c(F)cccc2Cl)cc1 | 19 | Active | Active
CN(C)c1ccc(C#Cc2cc(F)ccc2F)cc1 | 55 |  | 
CN(C)c1ccc(C#Cc2c(Cl)cccc2Cl)cc1 | 52 | Active | Active
CN(C)c1ccc(C#Cc2cc(F)cc(F)c2)cc1 | > 3000 |  | 
CN(C)c1ccc(C#Cc2ccc(F)c(F)c2)cc1 | > 3000 | Active | Active
CN(C)c1ccc(C#Cc2ccccc2F)cc1 | 39 | Active | Active
CNc1ccc(C#Cc2c(F)cccc2F)cc1 | 23 | Active | Active
CN(C)c1ccc(C#Cc2cccc(F)c2F)cc1 | 119 |  | 
CN(C)c1ccc(C#Cc2ccc(F)cc2F)cc1 | 56 |  | 
